# Source: ChEMBL document CHEMBL1133480, “Rational design, synthesis, and biological activity of benzoxazinones as novel factor Xa inhibitors” (J Med Chem, 2000)
# Tests used:
# Oryctolagus cuniculus [1] = species: Oryctolagus cuniculus; experiment: In Vitro evaluation for the concentration for 2 fold prolongation of Prolonged activated partial thromboplastin Time (aPTT) assay in rabbit; type: functional
# Summary of the method: (§1)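 Clotting assays (PT or aPTT) used pooled plasma from the named species with added inhibitor. The value is the concentration giving a 2-fold prolongation of clotting time. Determinations were done in duplicate.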
# [2] = biological target: Vitamin K-dependent protein C (Homo sapiens, UniProt P04070); experiment: Compound was tested for in vitro inhibitory activity against activated protein C
# Coagulation factor X [3] = biological target: T1, Coagulation factor X (Homo sapiens, UniProt P00742); experiment: In vitro inhibition of coagulation factor Xa.
# Summary of the method: (§2)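 Enzyme was preincubated 1 h at room temperature with inhibitor across 14 concentrations (1 nM–100 μM final). A405 was read kinetically over 10 min at 37 °C. Percent inhibition came from the linear progress-curve slopes, typically in duplicate.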
# Oryctolagus cuniculus [4] = experiment: effect on the time to occlusion in the rabbit Veno-venous Shunt model by administering through intravenous (IV) bolus (30 ug/kg) + infusion (1 ug/kg/min); type: functional
# Summary of the method: (§3)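 Rabbit veno-venous shunt containing cotton threads. Test agent was given as an iv bolus plus continuous infusion at the stated dose. The endpoint was time to occlusion of the shunt vessel, observed over a 2-h window. Incidence of occlusion per group was recorded. n = 5 per dose group, mean ± SE.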
# Canis familiaris [5] = experiment: effect on the time to occlusion(TO) in the dog electrolytic injury model at the 0 ug/kg/min to the artery; type: functional, Canis lupus familiaris
# Summary of the method: (§4)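 Anesthetized dogs received electrolytic injury to the endothelium as the thrombotic stimulus in the femoral artery and a vein. Agent was infused continuously at 0 (control), 1.25, 2.5, 5 or 10 μg/kg/min. Time to occlusion was recorded up to a maximum of 240 min. n = 12 control, 4 at 1.25, and 5 at each other dose; mean ± SEM.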
# Plasminogen = Plasminogen (Homo sapiens, UniProt P00747); experiment: Compound was tested for in vitro inhibitory activity against plasmin; summary of the method: as §2
# Canis familiaris [6] = experiment: effect on the time to occlusion(TO) in the dog electrolytic injury model at the 5 ug/kg/min to the vein; type: functional, Canis lupus familiaris; summary of the method: as §4
# Oryctolagus cuniculus [7] = species: Oryctolagus cuniculus; experiment: In Vitro evaluation for the concentration for 2 fold prolongation of Prothrombin Time (PT) assay in rabbit; type: functional; summary of the method: as §1
# Canis familiaris [8] = experiment: effect on the time to occlusion(TO) in the dog electrolytic injury model at the 2.5 ug/kg/min to the vein; type: functional, Canis lupus familiaris; summary of the method: as §4
# Canis lupus familiaris [9] = species: Canis lupus familiaris; experiment: In Vitro evaluation for the concentration for 2 fold prolongation of Prothrombin Time (PT) assay in dog
# [10] = Compound was tested for in vitro inhibitory activity against Chymotrypsinogen at 100 uM
# Homo sapiens [11] = species: Homo sapiens; experiment: In Vitro evaluation for the concentration for 2 fold prolongation of Prolonged activated partial thromboplastin Time (aPTT) assay in human; type: functional; summary of the method: as §1
# Oryctolagus cuniculus [12] = experiment: effect on the time to occlusion in the rabbit Veno-venous Shunt model by administering through intravenous (IV) bolus (60 ug/kg) + infusion (2 ug/kg/min); type: functional; summary of the method: as §3
# Canis lupus familiaris [13] = species: Canis lupus familiaris; experiment: In Vitro evaluation for the concentration for 2 fold prolongation of Prolonged activated partial thromboplastin Time (aPTT) assay in dog
# Canis familiaris [14] = experiment: effect on the time to occlusion(TO) in the dog electrolytic injury model at the 1.25 ug/kg/min to the vein; type: functional, Canis lupus familiaris; summary of the method: as §4
# Oryctolagus cuniculus [15] = experiment: effect on the time to occlusion in the rabbit Veno-venous Shunt model by administering through intravenous (IV) bolus (90 ug/kg) + infusion (3 ug/kg/min); type: functional; summary of the method: as §3
# Canis familiaris [16] = experiment: effect on the time to occlusion(TO) in the dog electrolytic injury model at the 10 ug/kg/min to the artery; type: functional, Canis lupus familiaris; summary of the method: as §4
# Canis familiaris [17] = experiment: effect on the time to occlusion(TO) in the dog electrolytic injury model at the 5 ug/kg/min to the artery; type: functional, Canis lupus familiaris; summary of the method: as §4
# Canis familiaris [18] = experiment: effect on the time to occlusion(TO) in the dog electrolytic injury model at the 2.5 ug/kg/min to the artery; type: functional, Canis lupus familiaris; summary of the method: as §4
# Coagulation factor X [19] = biological target: T1, Coagulation factor X; experiment: Compound was tested for in vitro inhibitory activity against Prothrombinase
# Canis familiaris [20] = experiment: effect on the time to occlusion(TO) in the dog electrolytic injury model at the 10 ug/kg/min to the vein; type: functional, Canis lupus familiaris; summary of the method: as §4
# [21] = biological target: T2, Coagulation factor VII (Homo sapiens) (UniProt P08709); experiment: Compound was tested for in vitro inhibitory activity against coagulation factor VII at 100 uM
# T2 sequence (whole entry): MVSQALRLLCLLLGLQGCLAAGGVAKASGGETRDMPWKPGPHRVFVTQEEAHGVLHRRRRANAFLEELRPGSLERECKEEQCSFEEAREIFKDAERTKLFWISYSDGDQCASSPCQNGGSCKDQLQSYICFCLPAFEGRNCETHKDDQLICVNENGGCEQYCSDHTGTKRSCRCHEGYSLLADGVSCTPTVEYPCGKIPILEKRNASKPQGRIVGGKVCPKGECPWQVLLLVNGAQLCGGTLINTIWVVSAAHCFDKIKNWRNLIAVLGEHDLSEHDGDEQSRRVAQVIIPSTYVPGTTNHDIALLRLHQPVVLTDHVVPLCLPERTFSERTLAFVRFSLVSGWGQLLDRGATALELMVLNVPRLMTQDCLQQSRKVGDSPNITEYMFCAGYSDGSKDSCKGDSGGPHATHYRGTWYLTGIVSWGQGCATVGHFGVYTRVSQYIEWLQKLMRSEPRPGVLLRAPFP
# Homo sapiens [22] = species: Homo sapiens; experiment: In Vitro evaluation for the concentration for 2 fold prolongation of Prothrombin Time (PT) assay in human
# Canis familiaris [23] = experiment: effect on the time to occlusion(TO) in the dog electrolytic injury model at the 0 ug/kg/min to the vein; type: functional, Canis lupus familiaris; summary of the method: as §4
# Canis familiaris [24] = experiment: effect on the time to occlusion(TO) in the dog electrolytic injury model at the 1.25 ug/kg/min to the artery; type: functional, Canis lupus familiaris; summary of the method: as §4
# T1 sequence (P00742 41-179 limits assumed): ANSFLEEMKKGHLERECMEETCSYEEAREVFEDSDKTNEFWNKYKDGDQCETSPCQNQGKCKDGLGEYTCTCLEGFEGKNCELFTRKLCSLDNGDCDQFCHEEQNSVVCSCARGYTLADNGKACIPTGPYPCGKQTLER
# T1 sequence (P00742 235-488 limits assumed): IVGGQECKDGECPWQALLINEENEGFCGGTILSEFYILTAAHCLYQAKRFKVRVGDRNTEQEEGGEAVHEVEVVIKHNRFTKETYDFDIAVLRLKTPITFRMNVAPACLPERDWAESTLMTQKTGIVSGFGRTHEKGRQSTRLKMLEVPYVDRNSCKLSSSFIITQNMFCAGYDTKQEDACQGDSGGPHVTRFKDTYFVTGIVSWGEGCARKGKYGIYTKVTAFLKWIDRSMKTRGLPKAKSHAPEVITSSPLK
# Sequence of Vitamin K-dependent protein C (P04070 43-197 limits assumed): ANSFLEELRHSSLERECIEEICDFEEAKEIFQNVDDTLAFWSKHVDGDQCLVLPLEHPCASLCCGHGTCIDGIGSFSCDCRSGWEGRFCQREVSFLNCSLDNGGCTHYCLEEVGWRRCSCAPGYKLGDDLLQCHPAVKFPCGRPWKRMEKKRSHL
# Sequence of Vitamin K-dependent protein C (P04070 212-461 limits assumed): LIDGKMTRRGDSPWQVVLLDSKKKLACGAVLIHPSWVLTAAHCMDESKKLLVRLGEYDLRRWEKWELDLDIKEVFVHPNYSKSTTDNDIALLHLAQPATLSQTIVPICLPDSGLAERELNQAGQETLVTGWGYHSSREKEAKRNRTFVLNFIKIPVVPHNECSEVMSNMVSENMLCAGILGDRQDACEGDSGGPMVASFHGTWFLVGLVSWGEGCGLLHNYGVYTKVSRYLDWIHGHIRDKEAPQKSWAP
# Sequence of Plasminogen (P00747 97-580 limits assumed): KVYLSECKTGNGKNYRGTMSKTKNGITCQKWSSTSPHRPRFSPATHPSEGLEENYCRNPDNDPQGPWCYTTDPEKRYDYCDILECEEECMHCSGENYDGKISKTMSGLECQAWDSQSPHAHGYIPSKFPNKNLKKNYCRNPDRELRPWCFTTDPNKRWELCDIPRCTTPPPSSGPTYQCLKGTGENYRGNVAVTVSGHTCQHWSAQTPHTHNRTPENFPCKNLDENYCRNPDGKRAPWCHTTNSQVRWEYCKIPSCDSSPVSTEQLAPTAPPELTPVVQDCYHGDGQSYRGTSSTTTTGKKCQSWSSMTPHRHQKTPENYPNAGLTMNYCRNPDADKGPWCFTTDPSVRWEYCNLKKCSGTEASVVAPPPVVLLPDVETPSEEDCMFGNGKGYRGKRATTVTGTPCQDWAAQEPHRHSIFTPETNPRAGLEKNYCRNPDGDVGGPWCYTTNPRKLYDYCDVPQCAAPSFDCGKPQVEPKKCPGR
# Sequence of Plasminogen (P00747 581-810 limits assumed): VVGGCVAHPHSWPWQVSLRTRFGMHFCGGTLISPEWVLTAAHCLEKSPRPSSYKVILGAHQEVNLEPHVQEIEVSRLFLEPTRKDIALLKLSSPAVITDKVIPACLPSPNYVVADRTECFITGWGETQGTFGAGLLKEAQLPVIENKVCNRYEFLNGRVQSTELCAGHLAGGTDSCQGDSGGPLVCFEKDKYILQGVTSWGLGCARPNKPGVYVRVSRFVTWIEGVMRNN
smiles,measurement,setting,value
CC1CCCC(C)N1CCCCCN1C(=O)C(c2cccc(C(=N)N)c2)Oc2ccccc21 (stereo not given),Concentration,Oryctolagus cuniculus [1],0.15 µM
same,IC50,[2],23 µM
same,IC50,Coagulation factor X [3],0.003 µM
same,TO,Oryctolagus cuniculus [4],27 min
same,TO,Canis familiaris [5],87 min
same,IC50,Plasminogen,8.4 µM
same,TO,Canis familiaris [6],220 min
same,Concentration,Oryctolagus cuniculus [7],0.33 µM
same,TO,Canis familiaris [8],144 min
same,Concentration,Canis lupus familiaris [9],0.57 µM
same,inhibition,[10],24%
same,Concentration,Homo sapiens [11],0.34 µM
same,TO,Oryctolagus cuniculus [12],37 min
same,Concentration,Canis lupus familiaris [13],0.19 µM
same,TO,Canis familiaris [14],125 min
same,TO,Oryctolagus cuniculus [15],98 min
same,TO,Canis familiaris [16],240 min
same,TO,Canis familiaris [17],240 min
same,TO,Canis familiaris [18],167 min
same,IC50,Coagulation factor X [19],0.004 µM
same,TO,Canis familiaris [20],240 min
same,inhibition,[21],32%
same,Concentration,Homo sapiens [22],0.17 µM
same,TO,Canis familiaris [23],120 min
same,TO,Canis familiaris [24],148 min
